For 1 compound, Activity and Drug uptake results are on record in ChEMBL document CHEMBL4354869, “pH-Dependent Grafting of Cancer Cells with Antigenic Epitopes Promotes Selective Antibody-Mediated Cytotoxicity” (J Med Chem, 2020).

Series [1] deals with MDA-MB-231. Kind of series: Induction of opsonization in human MDA-MB-231 cells assessed as increase in recruitment of anti-DNP antibody to cell surface at 1 uM preincubated for 5 mins at pH 6 to 7.4 followed by pooled human serum addition and measured in presence of FITC-labeled anti-human IgG antibody based flow cytometry. The class given is functional. The procedure, abridged: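 300000 MDA-MB-231 in suspension exposed to 1 μM conjugate 5 min, 37 °C, pH 7.4 or 6.0; washed; blocked with human IgG isotype control 100 μg/mL, 20 min 4 °C; 12.5% pooled human complement serum 20 min 4 °C; then 25 μg/mL FITC anti-human IgG 30 min 4 °C; PFA-fixed, flow cytometry; fold over pH 7.4 serum-only.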
In general terms: A flow cytometer gives signals particle by particle.

Series [2] concerns MDA-MB-231. Description: Cytotoxicity against human MDA-MB-231 cells assessed as increase in cell lysis at <=10 uM measured after 4 hrs by LDH release assay. Type of series: cell-based. The following applies: mda-mb-231, 4 h. Background: Release of lactate dehydrogenase indicates damage to the cell membrane.
A short description of series [3]: Drug internalization in human MDA-MB-231 cells assessed as increase in fluorescence at 1 uM measured after 30 mins at pH 6 to 7.4 in presence of FITC-labeled anti-human IgG by flow cytometric method. The class given is ADME, cell-based. The following applies: mda-mb-231, pH 6, 0.5 h. The procedure, abridged:
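Control for specificity: MDA-MB-231 treated with 1 μM conjugate at pH 7.4 or 6.0 (5–10 min, 37 °C), washed, then incubated ± 25 μg/mL FITC anti-human IgG in PBS/10% FBS, 30 min at 4 °C, fixed, read by flow cytometry.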

Series [4] has as its system MDA-MB-231. Kind of series: Induction of complement dependent cytotoxicity against human MDA-MB-231 cells assessed as cell lysis at 1 uM incubated for 5 mins at pH 6 followed by compound washout prior to anti-DNP antibody addition for 30 mins and subsequent pooled human serum addition measured after 4 hrs by LDH release assay relative to control. Type of series: functional. The procedure, abridged: (§1)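 240000 MDA-MB-231 exposed in suspension to 1 μM conjugate for 5 min, 37 °C, at pH 7.4 or 6.0, washed, 25 μg/mL unlabeled anti-DNP rabbit polyclonal 30 min 4 °C, then 12.5% pooled human complement serum in DMEM 4 h at 37 °C. Supernatant LDH (A490/A680); % lysis vs antibody-only cells without peptide.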

In series [5] the test system is MDA-MB-231. Kind of series: Induction of opsonization in human MDA-MB-231 cells assessed as increase in recruitment of anti-DNP antibody to cell surface at 1 uM measured after 1 hr at pH 6 to 7.4 by AlexaFluor-488-conjugated anti-DNP antibody based flow cytometry. Type of series: functional.
Series [6] concerns MDA-MB-231. Description: Induction of antibody dependent cytotoxicity against human MDA-MB-231 cells assessed as cell lysis at 500 nM incubated for 5 mins at pH 6 to 7.4 followed by compound washout prior to anti-DNP antibody addition for 30 mins and subsequent human haNK cell addition at 5:1 effector to target ratio measured after 4 hrs by LDH release assay relative to control. The class given is functional. The procedure, abridged:
(§2)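 150000 MDA-MB-231 given conjugate 5 min at 37 °C, pH 7.4 or 6.0, washed at 4 °C, 25 μg/mL anti-DNP rabbit polyclonal 30 min 4 °C, then effectors 4 h at 37 °C: single-donor PBMCs at 50:1 in RPMI 1640, or haNK (F176V CD16 NK-92, IL-2-grown) at 5:1 in MEMα. Supernatant LDH; % lysis vs antibody+effector without peptide; mean ± SEM, n = 3–12.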

Series [7] has as its system MDA-MB-231. Kind of series: Cytotoxicity against human MDA-MB-231 cells assessed as increase in cell lysis at 0.5 to 1 uM incubated for 5 mins at pH 6 to 7.4 followed by compound washout prior to anti-FITC polyclonal rabbit antibody addition for 30 mins and subsequent human haNK cell addition at 5:1 effector to target ratio measured after 4 hrs by LDH release assay. Type of series: cell-based. To be noted: mda-mb-231, pH 6, 1 µM. The procedure, abridged: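 150000 target cells (MDA-MB-231; also LnCap, SK-OV-3 with haNK) treated with conjugate 5 min at 37 °C, pH 7.4 or 6.0, washed, 25 μg/mL anti-FITC rabbit polyclonal 30 min 4 °C, then 4 h at 37 °C with PBMCs at 50:1 (RPMI) or haNK at 5:1 (MEMα). LDH release; % lysis relative to antibody-only pH 7.4 cells; mean ± SEM, n = 3–12.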

The test system of series [8] is MDA-MB-231. Description: Induction of antibody dependent cytotoxicity against human MDA-MB-231 cells assessed as increase in cell lysis incubated for 5 mins at pH 6 to 7.4 followed by compound washout prior to anti-DNP antibody addition for 30 mins and subsequent human PBMC addition at 5:1 effector to target ratio measured after 4 hrs by LDH release assay. Type of series: functional, cell-based.

In series [9] the test system is MDA-MB-231. Kind of series: Induction of opsonization in human MDA-MB-231 cells assessed as increase in recruitment of anti-DNP antibody to cell surface at 1 uM measured after 5 mins at pH 6 to 7.4 by AlexaFluor-488-conjugated anti-DNP antibody based immunofluorescence microscopic analysis. Type of series: functional. The method, boiled down:
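MDA-MB-231 grown on poly-L-lysine coverslips (~70% confluent), exposed to 1 μM conjugate 5 min at 37 °C, pH 7.4 or 6.0, methanol-fixed, stained 1 h at 37 °C with anti-DNP-A488 at 40 μg/mL, Hoechst counterstain; imaged with 20× objective.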

Series [10] relates to MDA-MB-231. Kind of series: Induction of opsonization in human MDA-MB-231 cells assessed as increase in recruitment of anti-DNP antibody to cell surface at 1 uM preincubated with AlexaFluor-488-conjugated anti-DNP antibody for 30 mins followed by cell addition at pH 6 to 7.4 by flow cytometry. Type of series: functional, cell-based.
The test system of series [11] is MDA-MB-231. Kind of series: Induction of antibody dependent cytotoxicity against human MDA-MB-231 cells assessed as cell lysis at >1 uM incubated for 5 mins at pH 6 followed by compound washout prior to anti-DNP antibody addition for 30 mins and subsequent human PBMC addition at 5:1 effector to target ratio measured after 4 hrs by LDH release assay. The class given is functional, cell-based.

Series [12] has as its system MDA-MB-231. Description: Induction of complement dependent cytotoxicity against human MDA-MB-231 cells assessed as cell lysis at 1 uM incubated for 5 mins at pH 7.4 followed by compound washout prior to anti-DNP antibody addition for 30 mins and subsequent pooled human serum addition measured after 4 hrs by LDH release assay. Type of series: functional, cell-based. The method, boiled down:
as §1

The subject of series [13] is MDA-MB-231. Description: Induction of antibody dependent cytotoxicity against human MDA-MB-231 cells assessed as induction of cell lysis at >500 nM incubated for 5 mins at pH 6 to 7.4 followed by compound washout prior to anti-DNP antibody addition for 30 mins and subsequent human haNK cell addition at 5:1 effector to target ratio measured after 4 hrs by LDH release assay. Type of series: functional, cell-based. The procedure, abridged:
as §2

The subject of series [14] is MDA-MB-231. Kind of series: Induction of opsonization in human MDA-MB-231 cells assessed as increase in recruitment of anti-DNP antibody to cell surface at 1 uM measured after 5 to 10 mins at pH 6 to 7.4 by AlexaFluor-488-conjugated anti-DNP antibody based flow cytometry. The class given is functional. The method, boiled down: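 Conjugate pre-incubated 1 h RT at 20 μM in 5 mM sodium phosphate pH 9.0, diluted, then pH adjusted with citrate buffer. MDA-MB-231 (350000 cells, suspension) exposed to 1 μM for 5 or 10 min, 37 °C, pH 7.4 or 6.0, washed, stained with 25 μg/mL anti-DNP-A488 30 min at 4 °C, PFA-fixed. Flow cytometry, ≥3000 events; fold over pH 7.4 antibody-only cells.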

Active and inactive are the calls of the source. No cut-off for these calls is given here. Peptide text beside a SMILES is read from it. * marks the point of attachment. Dnp = O=[N+]([O-])c1ccc(*)c([N+](=O)[O-])c1

Regarding `CC[C@H](C)[C@H](NC(=O)[C@@H]1CCCN1C(=O)[C@H](CC(N)=O)NC(=O)[C@H](CCC(N)=O)NC(=O)[C@H](CCC(=O)O)NC(=O)[C@@H](N)CCCCNc1ccc([N+](=O)[O-])cc1[N+](=O)[O-])C(=O)N[C@@H](Cc1ccc(O)cc1)C(=O)N[C@@H](Cc1c[nH]c2ccccc12)C(=O)N[C@@H](C)C(=O)N[C@@H](CCCNC(=N)N)C(=O)N[C@@H](Cc1ccc(O)cc1)C(=O)N[C@@H](C)C(=O)N[C@@H](CC(=O)O)C(=O)N[C@@H](Cc1c[nH]c2ccccc12)C(=O)N[C@@H](CC(C)C)C(=O)N[C@@H](Cc1ccccc1)C(=O)N[C@H](C(=O)N[C@H](C(=O)N1CCC[C@H]1C(=O)N[C@@H](CC(C)C)C(=O)N[C@@H](CC(C)C)C(=O)N[C@@H](CC(C)C)C(=O)N[C@@H](CC(C)C)C(=O)N[C@@H](CCC(=O)O)C(=O)N[C@@H](CC(C)C)C(=O)N[C@@H](C)C(=O)N[C@@H](CC(C)C)C(=O)N[C@@H](CC(C)C)C(=O)N[C@H](C(=O)N[C@@H](CC(=O)O)C(=O)N[C@@H](C)C(=O)N[C@@H](CC(=O)O)C(=O)N[C@@H](CCC(=O)O)C(=O)NCC(=O)N[C@H](C(=O)NCC(N)=O)[C@@H](C)O)C(C)C)[C@@H](C)O)[C@@H](C)O` (H-K(Dnp)EQNPIYWARYADWLFTTPLLLLELALLVDADEGTG-NH2), the result with MDA-MB-231 [1], in the series with MDA-MB-231 [5], with MDA-MB-231 [9], in the series on MDA-MB-231 [10] and in the series on MDA-MB-231 [14] was Active. In addition, the Activity entry in the series with MDA-MB-231 [2] is “Non-Toxic”; with MDA-MB-231 [4] it was 10%; in the series on MDA-MB-231 [6], 40%; in the series on MDA-MB-231 [7], “Non-Toxic”; in the series on MDA-MB-231 [8], “Dose-dependent effect”. Further, the Drug uptake result in series [3] was “Not Active”. The outcome in the series on MDA-MB-231 [11], in the series with MDA-MB-231 [12] and with MDA-MB-231 [13] was inactive.
